# Test results: PMC10162598 (Asian Pacific Journal of Cancer Prevention : APJCP, 2023)
# Where “and” joins values, the source holds several entries; their conditions need not be identical. Equal entries are not always repeated.
# Columns and labels:
# [1] = system: Notch1 receptor; assay: RT-PCR mRNA expression of Notch1 receptor in HuCCT-1; assay type: cell-based, human; conditions: HuCCT-1, 72 hours
# [2] = system: mTOR; assay: Western blot protein expression of mTOR in HuCCT-1; assay type: cell-based, human; conditions: HuCCT-1, 72 hours, at IC25
# Outline: (§1)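 After 72 h exposure to test compound, HuCCT-1 cells were lysed in RIPA buffer with protease inhibitor, and protein was quantified by BCA. Lysates were resolved by SDS-PAGE and transferred to nitrocellulose. Membranes were probed overnight with primary antibodies (target and β-actin), then an AP-conjugated anti-rabbit secondary. Bands were quantified by densitometry. Three experiments, each in triplicate.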
# [3] = system: YAP; assay: RT-PCR mRNA expression of YAP in HuCCT-1; assay type: cell-based, human; conditions: HuCCT-1, 72 hours
# [4] = system: HuCCT-1 (CCA cell line); assay: Antiproliferative MTT assay, HuCCT-1; assay type: cell-based, human; conditions: for IC25 (concentration that inhibits cell growth by 25%) / IC50 (concentration that inhibits cell growth by 50%): HuCCT-1, MTT, 72 hours, mean±SD; for Selectivity index (SI): ratio of the IC50 in HuCCT-1 and OUMS-36T-1 cells
# Outline: (§2)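 Cells (8,000/well; HuCCT-1 in RPMI-1640, OUMS-36T-1 in DMEM, both with 10% FBS) were preincubated 24 h at 37°C, 5% CO2, then exposed to test compound for 72 h. Natural product range was 1.95–250 µg/ml. MTT (5 mg/ml stock) was added for 3.5 h, formazan dissolved in DMSO, and A590 read. IC25/IC50 came from dose-response analysis. SI = HuCCT-1 vs OUMS-36T-1 IC50 ratio. Three experiments, triplicate.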
# [5] = system: OUMS-36T-1 (normal human cell line); assay: Antiproliferative MTT assay, OUMS-36T-1; assay type: cell-based; conditions: OUMS-36T-1, MTT, 72 hours, mean±SD
# Outline: as §2
# [6] = system: YAP; assay: Western blot protein expression of YAP in HuCCT-1; assay type: cell-based, human; conditions: HuCCT-1, 72 hours, at IC25
# Outline: as §1
# [7] = system: PI3K; assay: Western blot protein expression of PI3K in HuCCT-1; assay type: cell-based, human; conditions: HuCCT-1, 72 hours, at IC50
# Outline: as §1
# [8] = system: JAG1 ligand; assay: Western blot protein expression of JAG1 ligand in HuCCT-1; assay type: cell-based, human; conditions: HuCCT-1, 72 hours, at IC25
# Outline: as §1
# [9] = system: JAG1 ligand; assay: RT-PCR mRNA expression of JAG1 ligand in HuCCT-1; assay type: cell-based, human; conditions: HuCCT-1, 72 hours, at IC25
# [10] = system: PI3K; assay: RT-PCR mRNA expression of PI3K in HuCCT-1; assay type: cell-based, human; conditions: HuCCT-1, 72 hours
SMILES,"YAP gene expression, fold-change ([3]; at high concentration (IC50))","YAP gene expression, fold-change ([3]; at low concentration (IC25))",IC25 (concentration that inhibits cell growth by 25%) [4],IC25 (concentration that inhibits cell growth by 25%) [5],IC50 (concentration that inhibits cell growth by 50%) [5],IC50 (concentration that inhibits cell growth by 50%) [4],Selectivity index (SI) [4],further results
C/C=C/C#CC#C/C=C/c1ccco1 [Atractylodin],2.219 fold,0.086 fold,13.44 ± 6.28 µg/mL,10.08 ± 4.27 µg/mL,24.47 ± 8.46 µg/mL,,,"Notch1 receptor gene expression, fold of control ([1]; at IC25 and IC50 concentrations (low and high)): 0.042 fold; mTOR protein expression, fold [2]: 1.67 fold; YAP protein expression, fold [6]: 0.819 fold"
C[C@H](NC(=O)Cc1cc(F)cc(F)c1)C(=O)N[C@H](C(=O)OC(C)(C)C)c1ccccc1 [DAPT],,,,,150.29 ± 23.79 µg/mL,88.98 µg/mL and 89.88 ± 36.11 µg/mL,,
O=c1ncccn1[C@@H]1O[C@H](CO)[C@@H](O)[C@H]1O [Zebularine],,,,,,,4.41,"YAP gene expression, fold-change ([3]; concentration not given): 0.647 fold"
C=C1CCC[C@]2(C)CC[C@@H](C(C)(C)O)C[C@@H]12 [β-eudesmol],1.978 fold,0.280 fold,6.37 ± 2.53 µg/mL,18.12 ± 7.43 µg/mL,,,1.68,
Nc1ccn([C@@H]2O[C@H](CO)[C@@H](O)C2(F)F)c(=O)n1 [Gemcitabine],,,0.22 ± 0.35 µg/mL,3.40 ± 5.78 µg/mL,,4.97 ± 5.09 µg/mL,14.05,"PI3K protein expression, fold [7]: 0.677 fold; Notch1 receptor gene expression, fold of control ([1]; at IC50): 0.318 fold; JAG1 ligand protein expression, fold [8]: 0.610 fold; JAG1 ligand gene expression, fold [9]: 1.344 fold; PI3K gene expression, fold ([10]; at IC25): 1.4 fold; PI3K gene expression, fold ([10]; at IC50): 2.25 fold"
